This is an account of results in ChEMBL document CHEMBL3352234, “Discovery of furan-2-carbohydrazides as orally active glucagon receptor antagonists” (Bioorg Med Chem Lett, 2014).

Data set [1] deals with Glucagon receptor (Rattus norvegicus) (UniProt P30082). As to the kind of experiment: Displacement of [125I]glucagon from glucagon receptor in rat hepatocyte membranes at 10 uM after 30 mins by gamma-counting. The class given is cell membranes. A digest of the protocol:
(§1)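 Rat liver was homogenized in 20 volumes of 50 mM Tris–HCl (pH 7.2) and the membrane pellet collected by two 30,000g spins of 15 min each. Membranes were resuspended in Tris–HCl pH 7.2 with 1 mg/mL BSA and 0.1 mg/mL bacitracin. Incubation was with [125I]glucagon (final 50 pM) at 25 °C for 30 min, then filtration onto PEI-treated GF/C filters and gamma counting. Inhibition is relative to binding without compound, after subtracting nonspecific binding with excess glucagon. Run in duplicate.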

In data set [2] the test system is Rattus norvegicus. As to the kind of experiment: Half life in rat at 1 mg/kg, iv. As to conditions: in vivo. On the set-up: dose 1 mg/kg, route intravenous. The class given is ADME, organism-based.
A short description of data set [3]: Oral bioavailability in rat at 1 mg/kg. The class given is ADME, organism-based. As to conditions: in vivo.
Data set [4] is described as follows: Inhibition of glucagon-induced glucagon receptor-mediated cAMP production in dog hepatocytes after 15 mins by cAMP dynamic2 assay. The class given is cell-based. The following applies: Canis lupus familiaris, Hepatocyte, 0.25 h. A digest of the protocol:
(§2)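 Hepatocytes were suspended in HCM medium, seeded on collagen-coated wells and incubated for 5 h. Compound in DMEM with 20 mM HEPES, 0.1% BSA and 0.5 mM IBMX was preincubated for 15 min at room temperature. Glucagon was then added for 5 min at room temperature. Cells were lysed with 0.5 M HCl for 10 min and neutralized with Tris–HCl pH 8.0. Supernatant cAMP was quantified with the cAMP dynamic2 kit.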
(cAMP levels reflect the balance of adenylyl cyclase and phosphodiesterase activity.)

Data set [5] addresses Glucagon receptor (Homo sapiens, UniProt P47871). As to the kind of experiment: Inhibition of glucagon-induced glucagon receptor-mediated cAMP production in human hepatocytes after 15 mins by cAMP dynamic2 assay. The data set is classed as functional, cell-based, Hepatocyte. In outline:
as §2

Data set [6] deals with Glucagon-like peptide 1 receptor (Homo sapiens, UniProt P43220). As to the kind of experiment: Inhibition of GLP-1R (unknown origin).
Data set [7] in a line: Inhibition of sodium channel site 2 (unknown origin). Details: species or system Homo sapiens.
For data set [8], the target named is Voltage-gated inwardly rectifying potassium channel KCNH2 (Homo sapiens, UniProt Q12809). As to the kind of experiment: Inhibition of human ERG.
The nature of data set [9]: Half life in rat at 1 mg/kg, po. On the set-up: dose 1 mg/kg, route oral. The data set is classed as ADME, organism-based. The following applies: in vivo.
For data set [10], the system named is Rattus norvegicus. As to the kind of experiment: Inhibition of glucagon-induced glucose elevation in normal rat at 30 mg/kg, po administered 30 mins prior challenge measured up to 6 hrs.
Data set [11] deals with Rattus norvegicus. As to the kind of experiment: Inhibition of glucagon-induced glucose elevation in rat at 30 mg/kg, po administered 30 mins prior challenge measured up to 6 hrs. The data set is classed as functional, organism-based. Details: dose 30 mg/kg. In outline:
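Normal rats were dosed orally 30 min before an intravenous glucagon challenge, with blood sampled afterwards for glucose. Values are mean ± SEM, n = 6 per group; Dunnett multiple comparison test.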

The test system of data set [12] is Rattus norvegicus. As to the kind of experiment: Volume of distribution at steady state in rat at 1 mg/kg, iv. The data set is classed as ADME, organism-based. Details: dose 1 mg/kg, route intravenous. The following applies: in vivo.
Data set [13] concerns the target T1, Glucagon receptor (Rattus norvegicus, UniProt P30082). As to the kind of experiment: Inhibition of glucagon-induced glucagon receptor-mediated cAMP production in rat hepatocytes after 15 mins by cAMP dynamic2 assay. The class given is functional, cell-based, Hepatocyte. In outline: as §2
The nature of data set [14]: Cmax in rat at 1 mg/kg, po. On the set-up: dose 1 mg/kg, route oral. The data set is classed as ADME, organism-based. As to conditions: in vivo.
The target in data set [15] is T1, Glucagon receptor. As to the kind of experiment: Displacement of [125I]glucagon from glucagon receptor in rat hepatocyte membranes after 30 mins by gamma-counting. The class given is cell membranes. In outline: as §1
On the technique in general: Displacement assays read how much labelled ligand stays bound in the presence of the test substance.

pIC50: −log10 of the molar value. Activity calls are given as the source filed them. No cut-off for these calls is given here. Some results are limits rather than exact numbers.

Glucagon receptor (Rattus norvegicus), sequence (P30082 whole entry): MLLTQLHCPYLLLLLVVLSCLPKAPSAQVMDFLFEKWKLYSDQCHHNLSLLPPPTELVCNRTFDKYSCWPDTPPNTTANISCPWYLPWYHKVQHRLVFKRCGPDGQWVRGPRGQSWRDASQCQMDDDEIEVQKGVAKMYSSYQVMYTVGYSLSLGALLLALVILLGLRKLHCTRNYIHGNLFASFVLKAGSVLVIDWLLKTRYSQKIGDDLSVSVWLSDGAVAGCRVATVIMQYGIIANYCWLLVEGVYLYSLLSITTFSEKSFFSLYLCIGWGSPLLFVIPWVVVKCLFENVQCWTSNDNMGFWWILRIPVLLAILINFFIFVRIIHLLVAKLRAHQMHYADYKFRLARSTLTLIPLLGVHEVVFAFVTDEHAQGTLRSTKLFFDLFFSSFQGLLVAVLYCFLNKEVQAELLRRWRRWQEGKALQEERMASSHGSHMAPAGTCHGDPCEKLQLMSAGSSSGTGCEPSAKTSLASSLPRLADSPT
T1 sequence (P30082 whole entry): as above
Voltage-gated inwardly rectifying potassium channel KCNH2, sequence (Q12809 whole entry): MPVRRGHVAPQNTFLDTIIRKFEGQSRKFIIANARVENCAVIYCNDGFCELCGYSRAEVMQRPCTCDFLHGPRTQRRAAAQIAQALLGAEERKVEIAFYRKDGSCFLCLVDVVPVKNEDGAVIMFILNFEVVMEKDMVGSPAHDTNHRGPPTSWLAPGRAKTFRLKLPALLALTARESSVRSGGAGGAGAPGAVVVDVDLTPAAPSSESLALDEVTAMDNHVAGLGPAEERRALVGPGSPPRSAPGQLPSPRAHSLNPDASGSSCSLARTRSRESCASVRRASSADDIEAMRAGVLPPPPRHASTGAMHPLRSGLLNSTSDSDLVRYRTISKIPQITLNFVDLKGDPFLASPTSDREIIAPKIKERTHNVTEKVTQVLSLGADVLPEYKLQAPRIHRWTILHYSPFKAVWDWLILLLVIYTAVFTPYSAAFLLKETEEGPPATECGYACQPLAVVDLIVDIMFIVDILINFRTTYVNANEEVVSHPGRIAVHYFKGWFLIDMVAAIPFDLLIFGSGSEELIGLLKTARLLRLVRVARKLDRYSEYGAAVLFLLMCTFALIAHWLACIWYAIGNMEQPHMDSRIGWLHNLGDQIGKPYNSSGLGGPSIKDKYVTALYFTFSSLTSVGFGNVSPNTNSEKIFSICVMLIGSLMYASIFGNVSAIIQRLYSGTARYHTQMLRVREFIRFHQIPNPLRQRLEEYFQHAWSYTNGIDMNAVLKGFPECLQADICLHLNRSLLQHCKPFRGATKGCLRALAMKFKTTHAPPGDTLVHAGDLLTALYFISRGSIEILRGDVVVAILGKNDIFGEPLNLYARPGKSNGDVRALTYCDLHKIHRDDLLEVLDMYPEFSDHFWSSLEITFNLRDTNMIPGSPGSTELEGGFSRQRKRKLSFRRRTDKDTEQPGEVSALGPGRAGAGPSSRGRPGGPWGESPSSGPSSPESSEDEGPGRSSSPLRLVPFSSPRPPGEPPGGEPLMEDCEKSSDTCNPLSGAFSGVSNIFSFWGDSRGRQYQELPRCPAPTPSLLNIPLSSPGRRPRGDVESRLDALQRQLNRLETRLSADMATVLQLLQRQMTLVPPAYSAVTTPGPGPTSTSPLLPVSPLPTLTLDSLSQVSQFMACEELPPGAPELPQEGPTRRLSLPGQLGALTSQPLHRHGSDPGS
Glucagon receptor (Homo sapiens, UniProt P47871), sequence (P47871 whole entry): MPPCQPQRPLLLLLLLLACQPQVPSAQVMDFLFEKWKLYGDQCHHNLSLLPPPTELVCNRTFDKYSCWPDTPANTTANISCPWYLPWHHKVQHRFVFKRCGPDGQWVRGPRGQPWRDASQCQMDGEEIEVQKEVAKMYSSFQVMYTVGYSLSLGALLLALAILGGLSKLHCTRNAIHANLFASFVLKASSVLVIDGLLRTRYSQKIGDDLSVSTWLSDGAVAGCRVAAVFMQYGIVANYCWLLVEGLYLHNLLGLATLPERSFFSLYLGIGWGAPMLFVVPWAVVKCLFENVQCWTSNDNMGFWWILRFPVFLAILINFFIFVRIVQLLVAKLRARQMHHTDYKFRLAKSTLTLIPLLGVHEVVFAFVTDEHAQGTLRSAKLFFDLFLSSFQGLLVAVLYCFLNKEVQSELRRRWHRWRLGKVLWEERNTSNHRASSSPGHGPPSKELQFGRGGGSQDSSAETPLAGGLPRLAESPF
Glucagon-like peptide 1 receptor, sequence (P43220 whole entry): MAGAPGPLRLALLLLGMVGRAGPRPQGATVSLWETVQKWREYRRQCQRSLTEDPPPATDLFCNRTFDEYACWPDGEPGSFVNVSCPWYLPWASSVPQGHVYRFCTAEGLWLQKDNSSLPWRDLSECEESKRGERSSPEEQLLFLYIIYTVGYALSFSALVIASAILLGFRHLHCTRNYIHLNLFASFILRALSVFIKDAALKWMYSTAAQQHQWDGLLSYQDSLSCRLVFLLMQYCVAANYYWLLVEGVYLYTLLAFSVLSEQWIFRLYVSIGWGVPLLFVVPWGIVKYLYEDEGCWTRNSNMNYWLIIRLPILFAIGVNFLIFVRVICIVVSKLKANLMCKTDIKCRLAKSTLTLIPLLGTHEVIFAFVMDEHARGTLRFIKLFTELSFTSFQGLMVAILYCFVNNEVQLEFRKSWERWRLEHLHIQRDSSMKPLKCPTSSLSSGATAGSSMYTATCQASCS

The term inhibition denotes how much of the control response was suppressed. Turning to `COc1ccc(C(=O)NNC(=O)c2occ(-c3ccccc3)c2-c2ccccc2)cc1`, in [1], the inhibition result was “inactive”.
Take `O=C(NNC(=O)c1occ(-c2ccccc2)c1-c1ccccc1)c1ccco1`: in data set [1], the inhibition worked out at 50%.
Usually bioavailability stands for the share of a dose that reaches the circulation, judged against a reference dose that is usually intravenous. Usually pIC50 stands for the negative decadic logarithm of the IC50, by convention in mol/L. Broadly, the half-life is the time in which the quantity being followed falls by half. Read a low half-life as fast loss. What is called Vdss is a proportionality between amount in the body and measured concentration, not a real space. A high value points to wide distribution into tissue. For orientation: Cmax means the maximum level reached in the sampled fluid or tissue. Compound `CCCCCc1ccc(-c2ccoc2C(=O)NNC(=O)c2ccc(O)c([N+](=O)[O-])c2)cc1` displayed a t1/2 in [2] of 5.9 h. Besides, the bioavailability in data set [3] was 37%. Moreover, the negative logarithm of the IC50 (pIC50) in data set [4] was 6.74; in data set [5], 6.53; in data set [6], under 6.00; in [7], under 6.00; in [8], under 6.00; in data set [13], 8.28. In data set [9], this compound had a half-life of 366 min. The inhibition result in data set [10] and in data set [11] was “Active” throughout. Moreover, the Vdss in data set [12] is 0.59 L/kg. Moreover, in [14], the peak level (Cmax) was 411 ng/mL.
In data set [15], `O=C(NNC(=O)c1occ(-c2ccccc2)c1-c1ccccc1)c1ccc(O)c([N+](=O)[O-])c1` showed a negative logarithm of the IC50 (pIC50) of 7.06.
As for `O=C(NNC(=O)c1occ(-c2ccccc2)c1-c1ccccc1)c1ccc(O)c(F)c1`, the pIC50 in data set [15] was 5.85.
The compound `O=C(NNC(=O)c1occ(-c2ccccc2)c1-c1ccccc1)c1ccc(O)c(Cl)c1` showed a pIC50 in data set [15] of 6.37.
In turn, `O=C(NNC(=O)c1occ(-c2ccccc2)c1-c1ccccc1)c1ccc(O)nc1` showed a pIC50 in data set [15] of 6.01.
For `O=C(NNC(=O)c1occ(-c2ccccc2)c1-c1ccccc1)c1cccc(O)c1`, the inhibition in [1] came to 21%.
In turn, `O=C(NNC(=O)c1occ(-c2ccccc2)c1-c1ccccc1)c1ccc(O)c(O)c1` returned an inhibition in [1] of 57%.
The same measure, in the same setting: next, `O=C(NNC(=O)c1occ(-c2ccccc2)c1-c1ccccc1)c1ccoc1`: 73%; `O=C(NNC(=O)c1cc(-c2ccccc2)co1)c1ccoc1`: 6%.
Turning to `O=C(NNC(=O)c1occ(-c2ccccc2)c1-c1ccccc1)c1ccc(O)c(-c2ccccc2)c1`, the pIC50 in data set [15] is under 5.00.
Consider `O=C(O)c1ccc(C(=O)NNC(=O)c2occ(-c3ccccc3)c2-c2ccccc2)cc1`, for which, in data set [1], the inhibition turned out to be 61%.
For `COc1cc(C(=O)NNC(=O)c2occ(-c3ccccc3)c2-c2ccccc2)ccc1O`, the negative-log IC50 (pIC50) in data set [15] is 5.02.
In turn, `O=C(NNC(=O)c1occ(-c2ccccc2)c1-c1ccccc1)c1ccccc1` came in with an inhibition in data set [1] of 42%.
On to `O=C(NNC(=O)c1occ(-c2ccccc2)c1-c1ccccc1)c1ccc(O)c(Br)c1`, for which, in [15], the pIC50 was 6.57.
As to `O=C(NNC(=O)c1occ(-c2ccccc2)c1-c1ccccc1)c1ccc(O)cc1`, the inhibition in data set [1] was 65%. The compound further gave a pIC50 in [15] of 5.02.
